In ChEMBL document CHEMBL3244228, “Synthesis and biological properties of 2-, 5-, and 6-fluoronorepinephrines” (J Med Chem, 1979):
Activity calls are given as the source filed them. No cut-off for these calls is given here.

How the values were obtained:
Cavia porcellus [1] = organism: Cavia porcellus; experiment: Agonist activity at alpha-adrenergic receptor in Hartley guinea pig aorta assessed as maximal contraction in presence of beta-adrenergic receptor antagonist propranolol; type: tissue-based
Cavia porcellus [2] = organism: Cavia porcellus; experiment: Agonist activity at beta-adrenergic receptor in Hartley guinea pig atria assessed as maximal increase in contraction rate in presence of alpha-adrenergic receptor antagonist phentolamine
[3] = biological target: Adrenergic receptor alpha; experiment: Agonist activity at alpha-adrenergic receptor in Sprague-Dawley rat cerebral cortex assessed as [3H]cAMP accumulation by liquid scintillation spectroscopy in presence of propranolol; type: functional, tissue-based
Summary of the method: (§1)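 Male Sprague-Dawley rat cerebral cortical slices (260 μm, cross-chopped) are preincubated 15 min in Krebs-Ringer bicarbonate glucose buffer, labelled 40 min at 37 °C with adenine (30 μM) plus [3H]adenine, then equilibrated 5 min. Amines are applied at 1 to 100 μM for 10 min, with propranolol 10 μM for α responses and phentolamine 10 μM for β responses. Cyclic [3H]AMP is isolated from TCA extracts on a double column, corrected for carrier recovery and reported as percent conversion. EC50 from six dose-response curves.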

Cavia porcellus [4] = organism: Cavia porcellus; experiment: Agonist activity at alpha-adrenergic receptor in Hartley guinea pig aorta assessed as maximal contraction in presence of alpha-adrenergic receptor antagonist phentolamine; type: tissue-based
[5] = Agonist activity at beta-adrenergic receptor in Hartley guinea pig atria assessed as maximal increase in contraction rate; set-up: species or system Cavia porcellus
Summary of the method: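 Atria from 250-300 g male Hartley guinea pigs, bathed in 10 mL Tyrode's at 37 °C under 95% O2/5% CO2, dosed at 0.1 to 100 μM. Contraction rate read 60 s after each dose against the pre-experiment rate and expressed as percent of the maximal increase given by (±)-NE. EC50 ± SD from eight dose-response curves.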

Cavia porcellus [6] = organism: Cavia porcellus; experiment: Agonist activity at beta-adrenergic receptor in Hartley guinea pig atria assessed as maximal increase in contraction rate in presence of beta-adrenergic receptor antagonist propranolol
[7] = biological target: Adrenergic receptor alpha; experiment: Displacement of [3H]WB4101 from alpha-adrenergic receptor in Sprague-Dawley rat cerebral cortical membrane
[8] = biological target: Adrenergic receptor alpha (Rattus norvegicus) (UniProt P15823+P23944+P43140+P22086+P19328+P22909); experiment: Agonist activity at alpha-adrenergic receptor in Sprague-Dawley rat cerebral cortex assessed as [3H]cAMP accumulation by liquid scintillation spectroscopy in presence of propranolol and phentolamine; type: functional, tissue-based
[9] = Agonist activity at alpha-adrenergic receptor in Hartley guinea pig aorta assessed as maximal contraction; type: tissue-based, Cavia porcellus
Summary of the method: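 Aortic strip from 250-300 g male Hartley guinea pigs, in 10 mL Tyrode's solution at 37 °C aerated with 95% O2/5% CO2. Full concentration range, 0.1 to 100 μM. Response is percent of maximal contraction (largest contraction per dose relative to the maximum for (±)-NE). EC50 ± SD estimated from eight dose-response curves.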

Adrenergic receptor beta [10] = biological target: T1, Adrenergic receptor beta (Rattus norvegicus, UniProt P18090+P10608+P26255); experiment: Displacement of [3H]dihydroalprenolol from beta-adrenergic receptor in Sprague-Dawley rat cerebral cortical membrane
[11] = Agonist activity at beta-adrenergic receptor in Hartley guinea pig ileum assessed as maximal relaxation; type: tissue-based; settings: Cavia porcellus
Adrenergic receptor beta [12] = biological target: T1, Adrenergic receptor beta; experiment: Agonist activity at beta-adrenergic receptor in Sprague-Dawley rat cerebral cortex assessed as [3H]cAMP accumulation by liquid scintillation spectroscopy in presence of phentolamine; type: functional, tissue-based; summary of the method: as §1

| SMILES | Activity (Cavia porcellus [1]) | Activity (Cavia porcellus [2]) | EC50 [3] | Activity (Cavia porcellus [4]) | EC50 [5] | Activity (Cavia porcellus [6]) | EC50 [7] | Activity [8] | EC50 [9] | EC50 (Adrenergic receptor beta [10]) | EC50 [11] | EC50 (Adrenergic receptor beta [12]) |
| --- | --- | --- | --- | --- | --- | --- | --- | --- | --- | --- | --- | --- |
| Cl.NCC(O)c1cc(O)c(O)cc1F (racemic) | Active | Active | 5 µM | inactive | 72 µM | inactive | 3 µM | inactive | 2.5 µM | – | – | – |
| Cl.NCC(O)c1cc(O)c(O)c(F)c1 (racemic) | Active | Active | 5 µM | inactive | 0.11 µM | inactive | 15 µM | – | 2.4 µM | 4 µM | 44 µM | 2 µM |
| NCC(O)c1ccc(O)c(O)c1 (configuration not stated) | – | – | – | – | 0.7 µM | – | – | – | 2.6 µM | – | 15.6 µM | – |
| Cl.NCC(O)c1ccc(O)c(O)c1F (racemic) | Active | Active | > 100 µM | inactive | 0.6 µM | inactive | > 100 µM | Active | 110 µM | – | – | – |
